The values that follow come from ChEMBL document CHEMBL4118208, “Design, synthesis and molecular modeling of new 4-phenylcoumarin derivatives as tubulin polymerization inhibitors targeting MCF-7 breast cancer cells” (Bioorg Med Chem, 2018).

In brackets after ≈: the same amount, converted by molar mass. Bounds are passed on as bounds.

For data set [1], the system named is MCF7. Briefly: Growth inhibition of human MCF7 cells at 100 ug/ml after 48 hrs by MTT assay relative to control. It is filed as functional. The settings on record: MCF7, 48 h, read-out: GI. The method in brief: (§1)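 Preliminary screen at 100 µg/mL against MCF-7 and normal BJ-1 cells. Values are % inhibition, given as the mean of 3 replicate samples with standard deviation.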
In general terms: Tetrazolium assays rely on reduction of a dye to a coloured formazan, in cell work by metabolically active cells.

In data set [2] the test system is MCF7. Briefly: Induction of apoptosis in human MCF7 cells assessed as late apoptotic cells at 11.1 ug/ml after 24 hrs by Annexin V-FITC/PI staining based flow cytometry (reference value: 0.09%). It is filed as functional. The method in brief: (§2)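 MCF-7 cells treated at 11.1 µg/mL for 24 h, then labelled with annexin V-FITC and propidium iodide. Green (FITC) and red (PI) fluorescence are read by flow cytometry. Early apoptosis is scored as annexin V+/PI−, late as annexin V+/PI+. DMSO serves as negative control.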
For orientation: In flow cytometry, cells or beads pass a laser one at a time.

The test system of data set [3] is MCF7. Briefly: Cell cycle arrest in human MCF7 cells assessed as accumulation at G2/M phase at 11.1 ug/ml after 24 hrs by PI staining based flow cytometry relative to control. The class given is functional.
The subject of data set [4] is MCF7. Briefly: Cell cycle arrest in human MCF7 cells assessed as accumulation at pre-G1 phase at 11.1 ug/ml after 24 hrs by PI staining based flow cytometry relative to control. The class given is functional.
In data set [5] the test system is MCF7. Briefly: Induction of apoptosis in human MCF7 cells assessed as increase in caspase 7 levels at 11.1 ug/ml after 24 hrs by ELISA relative to control. It is filed as functional. The method in brief: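 Caspase-7 level is measured in MCF-7 cells after treatment at 11.1 µg/mL for 24 h and reported as concentration. Doxorubicin is used as reference.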
In general terms: An ELISA detects its analyte on a solid surface through an enzyme-linked reagent.

The subject of data set [6] is MCF7. As to the kind of experiment: Induction of apoptosis in human MCF7 cells assessed as necrotic cells at 11.1 ug/ml after 24 hrs by Annexin V-FITC/PI staining based flow cytometry (reference value: 0.37%). The class given is functional. The procedure, abridged:
as §2

Data set [7] has as its system MCF7. Briefly: Cell cycle arrest in human MCF7 cells assessed as apoptotic cells at 11.1 ug/ml after 24 hrs by PI staining based flow cytometry (reference value: 0.64%). The class given is functional.
For data set [8], the system named is MCF7. As to the kind of experiment: Cell cycle arrest in human MCF7 cells assessed as accumulation at S phase at 11.1 ug/ml after 24 hrs by PI staining based flow cytometry (reference value: 30.1%). It is filed as functional.
Data set [9] concerns MCF7. As to the kind of experiment: Cell cycle arrest in human MCF7 cells assessed as accumulation at G2 phase at 11.1 ug/ml after 24 hrs by PI staining based flow cytometry (reference value: 8.59%). The class given is functional.
Data set [10] is described as follows: Growth inhibition of human hTERT-BJ1 cells at 100 ug/ml after 48 hrs by MTT assay relative to control. The following applies: read-out: GI. The class given is cell-based, hTERT-BJ. The procedure, abridged:
as §1

The subject of data set [11] is MCF7. As to the kind of experiment: Induction of apoptosis in human MCF7 cells assessed as viable cells at 11.1 ug/ml after 24 hrs by Annexin V-FITC/PI staining based flow cytometry (reference value: 97.24%). It is filed as functional. The following applies: MCF7, 24 h, read-out: Activity. The procedure, abridged: as §2
Data set [12] has as its target T1, Tubulin beta-5 chain (Homo sapiens, UniProt P07437). As to the kind of experiment: Inhibition of tubulin beta polymerization in human MCF7 cells after 18 to 24 hrs by ELISA based spectrophotometric analysis. The class given is cell-based.
Data set [13] concerns MCF7. Briefly: Induction of apoptosis in human MCF7 cells assessed as early apoptotic cells at 11.1 ug/ml after 24 hrs by Annexin V-FITC/PI staining based flow cytometry (reference value: 0.18%). It is filed as functional. The method in brief:
as §2

Data set [14] relates to MCF7. Briefly: Cell cycle arrest in human MCF7 cells assessed as accumulation at G1 phase at 11.1 ug/ml after 24 hrs by PI staining based flow cytometry (reference value: 61.31%). It is filed as functional.
Data set [15] concerns MCF7. Briefly: Growth inhibition of human MCF7 cells after 48 hrs by MTT assay. The class given is functional, cell-based. The settings on record: MCF7, 48 h.
Data set [16] concerns the target T1, Tubulin beta-5 chain. Briefly: Potency index, ratio of colchicine IC50 to compound IC50 for tubulin beta polymerization in human MCF7 cells. The class given is cell-based.

T1 sequence (P07437 whole entry): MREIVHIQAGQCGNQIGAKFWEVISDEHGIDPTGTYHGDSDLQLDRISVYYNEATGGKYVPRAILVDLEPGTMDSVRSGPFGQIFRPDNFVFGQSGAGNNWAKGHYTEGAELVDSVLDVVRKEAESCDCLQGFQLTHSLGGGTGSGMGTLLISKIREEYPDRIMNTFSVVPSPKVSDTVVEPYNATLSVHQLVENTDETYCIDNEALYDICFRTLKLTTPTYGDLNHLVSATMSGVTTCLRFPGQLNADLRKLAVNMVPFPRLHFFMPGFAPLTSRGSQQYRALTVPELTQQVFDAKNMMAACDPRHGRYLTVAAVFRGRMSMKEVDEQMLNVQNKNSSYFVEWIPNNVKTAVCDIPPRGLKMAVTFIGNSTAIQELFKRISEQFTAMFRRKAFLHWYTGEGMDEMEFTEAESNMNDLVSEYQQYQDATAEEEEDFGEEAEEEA

With `COc1ccc(C2SCC(=O)N2NC(=O)COc2ccc3c(-c4ccccc4)cc(=O)oc3c2)cc1OC` (configuration not stated), the inhibition of growth at 100 µg/mL in data set [1] was 63.3%.
With `O=C(COc1ccc2c(-c3ccccc3)cc(=O)oc2c1)NN1C(=O)CSC1c1ccc(F)cc1` (configuration not stated), the Activity is given as 10.63% in [2]; 2.19% in data set [6]; 18.31% in data set [7]; 18.05% in data set [8]; 43.59% in data set [9]; 5.49% in data set [13]. Further, in data set [14], the Activity worked out at 38.36%. Also, the entries for the “fold change (FC)” value in data set [3], in data set [4] and in [5] were 5, 28.6 and 3.237, respectively. In [1], the inhibition of growth at 100 µg/mL is greater than 70%. In addition, the inhibition at 48 h, 100 ug/ml in data set [10] is 13.2%. The viability at 11.1 µg/mL in data set [11] came out at 79.8%. In addition, the IC50 in [12] came out at 9.37 µM; in data set [15] it was 11.1 µg/mL (≈ 22.6 µM).
For `CCOC(=O)C(S/C(=N/NC(=O)COc1ccc2c(-c3ccccc3)cc(=O)oc2c1)NC)C(C)=O` (configuration not stated), the inhibition of growth at 100 µg/mL in data set [1] was greater than 70%. The IC50 in [15] is 30.6 µg/mL (≈ 59.8 µM).
For the molecule `CCn1c(C)cs/c1=N\NC(=O)COc1ccc2c(-c3ccccc3)cc(=O)oc2c1`, in data set [1], the inhibition of growth at 100 µg/mL is greater than 70%. This molecule also came in with an IC50 in data set [15] of 78 µg/mL (≈ 179 µM).
As for `COc1cc(C2SCC(=O)N2NC(=O)COc2ccc3c(-c4ccccc4)cc(=O)oc3c2)cc(OC)c1OC` (configuration not stated), the inhibition of growth at 100 µg/mL in [1] was determined as 86.4%. For the same molecule, the inhibition at 48 h, 100 ug/ml in data set [10] is 16.8%. Moreover, the IC50 was 6.13 µM in [12] and 21.2 µg/mL (≈ 37.7 µM) in data set [15].
As for `CCn1c(C)c(C(C)=O)s/c1=N\NC(=O)COc1ccc2c(-c3ccccc3)cc(=O)oc2c1`, in data set [1], the inhibition of growth at 100 µg/mL is greater than 70%. Further, the IC50 in [15] turned out to be 28 µg/mL (≈ 58.6 µM).
On to `COc1ccc(C2SCC(=O)N2NC(=O)COc2ccc3c(-c4ccccc4)cc(=O)oc3c2)cc1` (configuration not stated), for which the inhibition of growth at 100 µg/mL in [1] amounted to 64.4%.
As to `O=C(COc1ccc2c(-c3ccccc3)cc(=O)oc2c1)NN1C(=O)CSC1c1ccc(Br)cc1` (configuration not stated), in data set [1], the inhibition of growth at 100 µg/mL is greater than 70%. In data set [15], this molecule returned a concentration for half-maximal inhibition (IC50) of 42 µg/mL (≈ 76.2 µM).
`Cc1cs/c(=N\NC(=O)COc2ccc3c(-c4ccccc4)cc(=O)oc3c2)n1C`: in data set [1], the inhibition of growth at 100 µg/mL was greater than 70%. In data set [15], this molecule displayed an IC50 of 36.9 µg/mL (≈ 87.5 µM).
`CCN/C(=N\NC(=O)COc1ccc2c(-c3ccccc3)cc(=O)oc2c1)SC(C)C(=O)OCC` (configuration not stated): the inhibition of growth at 100 µg/mL in data set [1] is 67.1%.
In the case of `COc1ccc(/C=N/NC(=O)COc2ccc3c(-c4ccccc4)cc(=O)oc3c2)cc1`, in [1], the inhibition of growth at 100 µg/mL was 46.3%.
As for `CCN/C(=N\NC(=O)COc1ccc2c(-c3ccccc3)cc(=O)oc2c1)SC(C(C)=O)C(=O)OCC` (configuration not stated), the inhibition of growth at 100 µg/mL in data set [1] was greater than 70%. This molecule also yielded an IC50 in data set [15] of 41.9 µg/mL (≈ 79.7 µM).
Turning to `O=C(COc1ccc2c(-c3ccccc3)cc(=O)oc2c1)N/N=C/c1ccc(F)cc1`, in data set [1], the inhibition of growth at 100 µg/mL was 65.5%.
On to `CCOC(=O)C(C)S/C(=N/NC(=O)COc1ccc2c(-c3ccccc3)cc(=O)oc2c1)NC` (configuration not stated), for which the inhibition of growth at 100 µg/mL in [1] is greater than 70%. Also, the IC50 in data set [15] is 37 µg/mL (≈ 76.5 µM).
For the molecule `COc1ccc(/C=N/NC(=O)COc2ccc3c(-c4ccccc4)cc(=O)oc3c2)cc1OC`, the inhibition of growth at 100 µg/mL in [1] was found to be 48.9%.
Regarding `COc1cc(/C=N/NC(=O)COc2ccc3c(-c4ccccc4)cc(=O)oc3c2)cc(OC)c1OC`, the inhibition of growth at 100 µg/mL in data set [1] came to 90.7%. Moreover, the IC50 in data set [15] is 4.3 µg/mL (≈ 8.8 µM).
The matching figures for `Cn1c(-c2ccccc2)cs/c1=N\NC(=O)COc1ccc2c(-c3ccccc3)cc(=O)oc2c1`: greater than 70% and 9.3 µg/mL (≈ 19.2 µM).
On to `O=C(COc1ccc2c(-c3ccccc3)cc(=O)oc2c1)N/N=C/c1ccc(Br)cc1`, for which, in [1], the inhibition of growth at 100 µg/mL is 67.8%.
For `O=C(COc1ccc2c(-c3ccccc3)cc(=O)oc2c1)N/N=C/c1ccc(Cl)cc1`, the inhibition of growth at 100 µg/mL in data set [1] stood at 76.5%. The IC50 in data set [15] came out at 38.1 µg/mL (≈ 88 µM).
For `O=C(COc1ccc2c(-c3ccccc3)cc(=O)oc2c1)NN1C(=O)CSC1c1ccc(Cl)cc1` (configuration not stated), in data set [16], the Ratio IC50 was determined as 2.4. In addition, the inhibition of growth at 100 µg/mL in [1] was greater than 70%. For the same molecule, the inhibition at 48 h, 100 ug/ml in [10] was 26.9%. Further, the IC50 in data set [12] turned out to be 2.89 µM; in data set [15] it was 16.7 µg/mL (≈ 32.9 µM).
On to `CCn1c(-c2ccccc2)cs/c1=N\NC(=O)COc1ccc2c(-c3ccccc3)cc(=O)oc2c1`, for which, in data set [1], the inhibition of growth at 100 µg/mL was greater than 70%. This molecule registered an IC50 in [15] of 10.6 µg/mL (≈ 21.3 µM).
The matching figures for `CC(=O)c1s/c(=N\NC(=O)COc2ccc3c(-c4ccccc4)cc(=O)oc3c2)n(C)c1C`: greater than 70% and 42 µg/mL (≈ 90.6 µM).
The matching figures for `NNC(=O)COc1ccc2c(-c3ccccc3)cc(=O)oc2c1`: greater than 70% and 25.2 µg/mL (≈ 81.2 µM).

As usually defined, the IC50 is the concentration that inhibits the measured activity by half. High values mean weaker potency, low ones greater potency.
